Active and inactive are the calls of the source. The calls are words filed in the database; no cut-off is given here.
What was measured:
HCT-116 [1] = test: Induction of apoptosis in human HCT116 cells assessed as early apoptotic cells at 2.5 uM after 24 hrs by annexin V/7-ADD staining-based flow cytometry (reference value: 5.20%); type: functional
UACC-903 [2] = test: Antiproliferative activity against human UACC-903 cells assessed as reduction in cell viability after 72 hrs by MTT assay; type: functional, cell-based; conditions: UACC-903, 72 h
Outline: (§1)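 3000 cells/well incubated in triplicate with serial concentrations of compound for 24, 48 or 72 h at 37 °C. MTT (5.0 mg/mL solution) added 3 h before the end. Formazan dissolved in DMSO, absorbance read at 570 and 630 nm. Viability normalised to vehicle control. IC50 from non-linear regression (variable slope), mean ± SD of triplicates.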

[3] = Antiproliferative activity against human SKOV3 cells assessed as reduction in cell viability after 72 hrs by MTT assay; type: functional, cell-based; conditions: SK-OV-3, 72 h; outline: as §1
HCT-116 [4] = test: Induction of apoptosis in human HCT116 cells assessed as late apoptotic cells at 2.5 uM after 24 hrs by annexin V/7-ADD staining-based flow cytometry (reference value: 1.65%); type: functional
HCT-116 [5] = test: Induction of apoptosis in human HCT116 cells assessed as early apoptotic cells at 5 uM after 24 hrs by annexin V/7-ADD staining-based flow cytometry (reference value: 5.20%); type: functional
MDA-MB-231 [6] = test: Antiproliferative activity against human MDA-MB-231 cells assessed as reduction in cell viability after 48 hrs by MTT assay; type: functional, cell-based; conditions: MDA-MB-231, 48 h; outline: as §1
MEF = test: Cytotoxicity against mouse MEF at 1 to 10 uM after 48 hrs by MTT assay; type: cell-based
Outline: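 Cells (HCT116, nHDF in serum-free fibroblast medium with growth kit, or MEFs) exposed to increasing compound concentrations for 48 h at 37 °C. Viability read by MTT: 3000 cells/well, triplicate, MTT 3 h before end, formazan in DMSO, absorbance 570/630 nm. Mean ± SD.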

[7] = Antiproliferative activity against human DU145 cells assessed as reduction in cell viability after 48 hrs by MTT assay; type: functional, cell-based; conditions: DU-145, 48 h; outline: as §1
NCI-H460 = test: Antiproliferative activity against human NCI-H460 cells assessed as reduction in cell viability after 48 hrs by MTT assay; type: functional, cell-based; conditions: NCI-H460, 48 h; outline: as §1
[8] = Antiproliferative activity against human HCT116 cells assessed as reduction in cell viability after 24 hrs by MTT assay; type: functional, cell-based; conditions: HCT-116, 24 h; outline: as §1
[9] = Antiproliferative activity against human PANC1 cells assessed as reduction in cell viability after 24 hrs by MTT assay; type: functional, cell-based; conditions: PANC-1, 24 h; outline: as §1
HCT-116 [10] = test: Induction of cell cycle arrest in human HCT116 cells assessed as accumulation at G1 phase at 5 uM after 12 hrs by propidium iodide staining-based flow cytometry (reference value: 35%); type: functional
HCT-116 [11] = test: Induction of apoptosis in human HCT116 cells assessed as dead cells at 2.5 uM after 24 hrs by annexin V/7-ADD staining-based flow cytometry (reference value: 3.10%); type: functional
HCT-116 [12] = test: Induction of ROS generation in human HCT116 cells at 10 uM after 6 hrs by flow cytometry (reference value: 6%); type: functional
HCT-116 [13] = test: Induction of apoptosis in human HCT116 cells assessed as dead cells at 5 uM after 24 hrs by annexin V/7-ADD staining-based flow cytometry (reference value: 3.10%); type: functional
HCT-116 [14] = test: Induction of apoptosis in human HCT116 cells assessed as cleaved PARP level at 1 to 10 uM after 24 hrs by Western blot method; type: functional, cell-based
Outline: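 HCT116 lysates after 24 h treatment made in RIPA buffer with protease and phosphatase inhibitors. Resolved by SDS-PAGE (4-12%), transferred to PVDF, probed for PARP with β-actin as loading control, detected by ECL.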

HCT-116 [15] = test: Induction of apoptosis in human HCT116 cells assessed as live cells at 5 uM after 24 hrs by annexin V/7-ADD staining-based flow cytometry (reference value: 90.05%); type: functional
[16] = Antiproliferative activity against human SKOV3 cells assessed as reduction in cell viability after 24 hrs by MTT assay; type: functional, cell-based; conditions: SK-OV-3, 24 h; outline: as §1
HCT-116 [17] = test: Induction of ROS generation in human HCT116 cells at 5 uM after 24 hrs by flow cytometry (reference value: 12.42%); type: functional
HT-29 = test: Antiproliferative activity against human HT-29 cells assessed as reduction in cell viability after 48 hrs by MTT assay; type: functional, cell-based; conditions: HT-29, 48 h; outline: as §1
[18] = Antiproliferative activity against human DU145 cells assessed as reduction in cell viability after 24 hrs by MTT assay; type: functional, cell-based; conditions: DU-145, 24 h; outline: as §1
HCT-116 [19] = test: Induction of apoptosis in human HCT116 cells assessed as early apoptotic cells at 2.5 uM after 24 hrs by 7-ADD and caspase 3/7 activity-based flow cytometry (reference value: 2.45%); type: functional
UACC-903 [20] = test: Antiproliferative activity against human UACC-903 cells assessed as reduction in cell viability after 48 hrs by MTT assay; type: functional, cell-based; conditions: UACC-903, 48 h; outline: as §1
HCT-116 [21] = test: Effect on cell cycle in human HCT116 cells assessed as inhibition of cyclin B1 expression at 1 to 10 uM after 24 hrs by Western blot method; type: functional, cell-based
Outline: (§2)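 CRC cells treated at indicated doses for 24 h. Whole-cell lysates made in RIPA buffer with protease and phosphatase inhibitors and cleared at 15,000 rpm for 10 min. Resolved on 4-12% gels, transferred to PVDF, probed for cell-cycle proteins, detected by ECL. Membranes stripped for sequential probing.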

HCT-116 [22] = test: Induction of apoptosis in human HCT116 cells assessed as live cells at 10 uM after 24 hrs by annexin V/7-ADD staining-based flow cytometry (reference value: 90.05%); type: functional
HCT-116 [23] = test: Induction of apoptosis in human HCT116 cells assessed as dead cells at 10 uM after 24 hrs by 7-ADD and caspase 3/7 activity-based flow cytometry (reference value: 3.25%); type: functional
MDA-MB-231 [24] = test: Antiproliferative activity against human MDA-MB-231 cells assessed as reduction in cell viability after 24 hrs by MTT assay; type: functional, cell-based; conditions: MDA-MB-231, 24 h; outline: as §1
HCT-116 [25] = test: Induction of apoptosis in human HCT116 cells assessed as late apoptotic cells at 5 uM after 24 hrs by 7-ADD and caspase 3/7 activity-based flow cytometry (reference value: 1.70%); type: functional
UACC-903 [26] = test: Potency index, ratio IC50 of selecoxib-1-GSH to IC50 of compound for human UACC-903 cells after 48 and 72 hrs; type: functional
HCT-116 [27] = test: Induction of apoptosis in human HCT116 cells assessed as late apoptotic cells at 2.5 uM after 24 hrs by 7-ADD and caspase 3/7 activity-based flow cytometry (reference value: 1.70%); type: functional
HCT-116 [28] = test: Induction of cell cycle arrest in human HCT116 cells assessed as accumulation at G2/M phase at 5 uM after 12 hrs by propidium iodide staining-based flow cytometry (reference value: 10%); type: functional
[29] = Effect on cell cycle in human HCT116 cells assessed as upregulation of cyclin p21 expression after 24 hrs by Western blot method; type: functional, cell-based; conditions: HCT-116; outline: as §2
HCT-116 [30] = test: Induction of ROS generation in human HCT116 cells at 10 uM after 3 hrs by flow cytometry (reference value: 8.06%); type: functional

Compound CC(=O)Oc1ccccc1C(=O)NCC[Se]C#N has an Activity (HCT-116 [1]) of 13.65%, an IC50 (UACC-903 [2]) of 2.9 µM and an IC50 [3] of 4.4 µM. For the same compound, the Activity (HCT-116 [4]) was 8.3%, the Activity (HCT-116 [5]) was 36.15% and the IC50 (MDA-MB-231 [6]) was 5.5 µM. The Activity (MEF) was “Non-toxic”, the IC50 [7] was 3.4 µM and the IC50 (NCI-H460) was 2.4 µM. It also gave an IC50 [8] of 16.2 µM, an IC50 [9] of 12.1 µM and an Activity (HCT-116 [10]) of 62%. The Activity (HCT-116 [11]) was 1.25%, the Activity (HCT-116 [12]) was 16.54% and the Activity (HCT-116 [13]) was 1.3%. For the same compound, the Activity (HCT-116 [14]) was “Active”, the Activity (HCT-116 [15]) was 31.2% and the IC50 [16] was over 50 µM. The Activity (HCT-116 [17]) was 66.42%, the IC50 (HT-29) was 2.1 µM and the IC50 [18] was 8.2 µM. The Activity (HCT-116 [19]) was 28.45%, the IC50 (UACC-903 [20]) was 4 µM and the inhibition (HCT-116 [21]) was “Active”. For the same compound, the Activity (HCT-116 [22]) was 14.45%, the Activity (HCT-116 [23]) was 2.25% and the IC50 (MDA-MB-231 [24]) was 21.1 µM. For the same compound, the Activity (HCT-116 [25]) was 32.8%, the “Ratio IC50” value (UACC-903 [26]) was “>=5” and the Activity (HCT-116 [27]) was 9.05%. For the same compound, the Activity (HCT-116 [28]) was 24%, the Activity [29] was “Dose-dependent effect” and the Activity (HCT-116 [30]) was 9%.
